Test system: MS2 coat protein
Assay: apparent Kd, MS2 coat protein; higher = weaker binding; RNA-MaP array; FMN 200 µM where present
Summary of the method: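 The apparent Kd is the median of filtered binding-curve fits, one per cluster, to green signal normalised to red-channel RNA signal and control-cluster median Fmax. The clusters were on Illumina sequencing chips, and stalled E. coli RNA polymerase had transcribed the designs on them. Titration used SNAP-549-labelled MS2 coat protein from 0.7 or 1.5 nM, doubling to 3 µM, without and then with constant ligand, in 100 mM Tris-HCl pH 7.5, 80 mM KCl, 4 mM MgCl2, BSA, DTT, yeast tRNA and Tween-20.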

[1] = designed as: OFF switch for flavin mononucleotide, no ligand
[2] = ligand present: flavin mononucleotide, designed as: OFF switch for flavin mononucleotide
[3] = designed as: ON switch for flavin mononucleotide, no ligand
[4] = ligand present: flavin mononucleotide, designed as: ON switch for flavin mononucleotide

Sequence: CUGUAAGAUGUAGGAUAUACAAUAAUAUUGUUAGUAGAAGGACAUGAGGAUCACCCAUGUAUAUAAAUUUUAAAUACUUUUGUG
- apparent Kd [1]: 40.8 nM
- apparent Kd [2]: 31.5 nM

Sequence: UUACUACAUGAGGAUCACCCAUGUCAGGAUAUUGUCUAUACUUUGGAAUAUGUGUCGAUAAGAAGGGACUGUAU
- apparent Kd [1]: 19.9 nM
- apparent Kd [2]: 26.2 nM

Sequence: AAUAAACACACAGGAUAUAGCAUCGUCGGUAUGAACUUAAAGACGACGAUGCUAGAAGGGUGAACACAUGAGGAUCACCCAUGU
- apparent Kd [3]: 232 nM
- apparent Kd [4]: 39.1 nM

Sequence: ACAUACAUUCGAGGAUAUCGGUGAUUAAUAAUACGAGAAGGCGAUUUAAGGCAUAAAGCCUUAGACAUGAGGAUCACCCAUGUA
- apparent Kd [3]: 97.9 nM
- apparent Kd [4]: 43.8 nM

Sequence: GAUCAACAUGAGGAUCACCCAUGUGAGGAUAUGAUACUAUGUACUUCGGUACAUAGUAUCAGAAGGCACUAGGA
- apparent Kd [1]: 65.6 nM
- apparent Kd [2]: 192 nM

Sequence: AUAAUUUUAUAUAUCAUUUUAAUCAGAAGGCAUAACAUGAGGAUCACCCAUGUAUAUUAUUGUUAUGAGGAUAUGAUUUGGUUA
- apparent Kd [1]: 19.1 nM
- apparent Kd [2]: 78.3 nM

Sequence: GUAGCAAUCGGAGGAUAUUCAUAGCCGAAAGGCACAUGAGGAUCACCCAUGUGGCGAAAGCCUUGGGAGAAGGCCGAUUGCUAC
- apparent Kd [3]: 324 nM
- apparent Kd [4]: 18 nM

Sequence: GUCUGGCUAGGAUAUACAGUGUCCACGAGUUAGUUGCUCUAACAUGAGGAUCACCCAUGUAGAAGGAGCGAGAA
- apparent Kd [1]: 20.5 nM
- apparent Kd [2]: 63.7 nM

Sequence: CUAUCUUGCAAGGAUAUGCAAUUUAUUAUUUAUGCAGAAGGUGCUACAUGAGGAUCACCCAUGUUUCUGGGUUU
- apparent Kd [1]: 134 nM
- apparent Kd [2]: 257 nM

Sequence: AAGCCUAAUGAGAAGGUGUGUAUAAAUUAUAUACAAGGAUAUCGGUCAAGCAUGAAAACAUGAGGAUCACCCAUGUUAAGGCUU
- apparent Kd [3]: 5.82 nM
- apparent Kd [4]: 5.51 nM

Sequence: GGAUGACAAAGUCAUCCUAUUCGAACAUGAGGAUCACCCAUGUAGGAUAUGCUUCUCAAAGAGAAGCAGAAGGACAUGUGCUUU
- apparent Kd [1]: 36.8 nM
- apparent Kd [2]: 160 nM

Sequence: GGGUACAUCGGAGGAUAUCAUGUAAAUACAUGAGGAUCACCCAUGUCGAUGGAGACAUCGGAGUUUGAGAAGGCCGAUGUACCG
- apparent Kd [3]: 150 nM
- apparent Kd [4]: 6.58 nM

Sequence: CGAUGACAAAGUCAUCGAAUACGAACAUGAGGAUCACCCAUGUAGGAUAUGCUACUCAAAGAGUAGCAGAAGGACAUGUGCCUU
- apparent Kd [1]: 36.9 nM
- apparent Kd [2]: 271 nM

Sequence: GCCGGGCGAGGAUAUACAUGAGGAUCACCCAUGUAGAUCCUCCGGCGAAAGCCGGGUUGUAGAAGGCGCCCGGC
- apparent Kd [1]: 14.9 nM
- apparent Kd [2]: 25.7 nM

Sequence: AAACUGCAUGUGAGGAUAUGCACCGGCUAAACCGGGCAGAAGGCACAUGAGGAUCACCCAUGUCAUCCUAUUGC
- apparent Kd [1]: 9.41 nM
- apparent Kd [2]: 18.4 nM

Sequence: GGCAGAUGAGGAUAUACGUGCAAUCAGUGAUCCAGCCAUUAACAUGAGGAUCACCCAUGUAGAAGGCGUUUUCU
- apparent Kd [1]: 115 nM
- apparent Kd [2]: 195 nM

Sequence: UUUUUUGUUGUGAGGAUAUCGUUGUUGUUGUGGAUCGAGAAGGCACAUGAGGAUCACCCAUGUUUGUUGUGGUU
- apparent Kd [1]: 89.1 nM
- apparent Kd [2]: 220 nM

Sequence: UCCACUGCUGAGAAGGGAUACGGCUGGGUCGCAUCAGGAUAUCGAUACAGUGCAGCAUGAGGACAUGAGGAUCACCCAUGUGUG
- apparent Kd [3]: 81 nM
- apparent Kd [4]: 27 nM

Sequence: CCAUGUUAGCAGGAUAUGCCAUUAUUCCUUUACGCAGAAGGGCUUACAUGAGGAUCACCCAUGUAACAUUUCAU
- apparent Kd [1]: 13.4 nM
- apparent Kd [2]: 29.5 nM

Sequence: UAUCUGUCGGUCAGGAUAUCGUUUGCCACUGUAGCCGAGAAGGGACAUGAGGAUCACCCAUGUGAUUCACGGCA
- apparent Kd [1]: 23.1 nM
- apparent Kd [2]: 27.1 nM

Sequence: GCGUCAGAAUUAAUUGUGUCAUACAGAAGGCAAUAUUAAGGUUAAGACAUGAGGAUCACCCAUGUUGAGGAUAUGUAGUGACGC
- apparent Kd [1]: 10.5 nM
- apparent Kd [2]: 18.6 nM

Sequence: UGGUACUAGGGAGGAUAUGGGAAGAUACAUGAGGAUCACCCAUGUUUAAGAAUGCCGCGAGGCAACUAGAAGGCCCUAGUACCU
- apparent Kd [3]: 398 nM
- apparent Kd [4]: 19.6 nM

Sequence: CCUAUAAGAAAAUAGACGAAGUGGCCAGAAGGUGAAUGCCACAUGAGGAUCACCCAUGUUUCGAUCAAGGAUAUGGUUUCUCAC
- apparent Kd [3]: 497 nM
- apparent Kd [4]: 129 nM

Sequence: CCACGAGACUAAGGAUAUGGAGUGUCAACAUAAAACAUGAGGAUCACCCAUGUAAAGAGUACAAUUCAGAAGGUAGAGACGUGG
- apparent Kd [3]: 21.9 nM
- apparent Kd [4]: 21.5 nM

Sequence: CUCAGACAUGAGGAUCACCCAUGUGAGGAUAUGAUGCAGCAGUGGUCUACGCUGUGCAUCAGAAGGCACAUGUG
- apparent Kd [1]: 36.5 nM
- apparent Kd [2]: 12.5 nM

Sequence: AAUUAUUUACAGAAGGAGUAAGAUUAUGUAUUACUAGGAUAUGUUCACAUGAGGAUCACCCAUGUACUAGUAGGUUUUUUAUGU
- apparent Kd [1]: 6.96 nM
- apparent Kd [2]: 7.66 nM

Sequence: ACAUGAGGAUCACCCAUGUUGACAUAGGAUAUACAACAAUAGUUACAAUCAUGUACUAUUUGAUAGUAGAAGGAUGGAACAUGA
- apparent Kd [1]: 15.2 nM
- apparent Kd [2]: 25.8 nM

Sequence: GUAGCAUACCGAGGAUAUUCAUAUAGUAAUCUAACAUGAGGAUCACCCAUGUGGCGAAAGCCUUGGGAGAAGGCGGAAUGCUAC
- apparent Kd [3]: 480 nM
- apparent Kd [4]: 35.6 nM

Sequence: AUCCUACAUGAGGAUCACCCAUGUAAGGAUAUGCGGCGACGAGAUUGUCUAUACGGCCGCAGAAGGUACCCGGG
- apparent Kd [1]: 16.1 nM
- apparent Kd [2]: 18.6 nM

Sequence: CUUUUGUGAGGAUAUCAGUAGUAAAAAUAUAAAAUUACUACUGAGAAGGCACAUGAGGAUCACCCAUGUUCCUC
- apparent Kd [1]: 39.7 nM
- apparent Kd [2]: 244 nM

Sequence: GGAUAGGACAGAGGAUAUACGUGCUAGAGAUACUAGCAAUAUUUCCUCACAUGAGGAUCACCCAUGUAGAAGGCUGUCCUAUCG
- apparent Kd [1]: 6.26 nM
- apparent Kd [2]: 73.7 nM

Sequence: GGAGAGUUCACAGGAUAUCAUGGGUAGUUAUUUUGAGAAGGGUGAACAAGGAACAUGAGGAUCACCCAUGUAUCCUGGGAGGGC
- apparent Kd [3]: 24.4 nM
- apparent Kd [4]: 36.8 nM

Sequence: UAAAAGCUAGGAUAUACAUGAGGAUCACCCAUGUCACGGGUGCCACACCGAAAGGUGCGUAGAAGGAGCCCAAA
- apparent Kd [1]: 38.6 nM
- apparent Kd [2]: 103 nM

Sequence: GACAUACAUGAGGAUCACCCAUGUUCAGACGAACAAGGAUAUGUGUGGAAACCAUACUAUACAGAAGGUGUCUGUC
- apparent Kd [3]: 78.4 nM
- apparent Kd [4]: 36 nM

Sequence: AAUACUACAGGAUAUACAUGGGUGAUCCUCAUGUCCCUUCUACAUGAGGAUCACCCAUGUAGAAGGGUAGUACA
- apparent Kd [1]: 13.4 nM
- apparent Kd [2]: 8.3 nM

Sequence: GGAUCCAACACAGGAUAUGCUGGACUUUGUCCAGCAGAAGGGUGAAGAACAUGAGGAUCACCCAUGUGGAUCCAUAUAUGUAAU
- apparent Kd [3]: 273 nM
- apparent Kd [4]: 16.6 nM

Sequence: UAAUGACCUGUACCUAGUUGGUGACAUGAGGAUCACCCAUGUCAGGAUAUCGGGUUUGAAAACAACGAGAAGGGACAACGGGUG
- apparent Kd [1]: 20.9 nM
- apparent Kd [2]: 42.1 nM

Sequence: AAUAUAAGAGCUGGAAAUCUCAAAACAUGAGGAUCACCCAUGUAGGAUAUCAGCACGAUAAGUGCUGAGAAGGACAUCCAGCUC
- apparent Kd [1]: 16 nM
- apparent Kd [2]: 18.1 nM

Sequence: GACUGCCGAGGAUAUACAUGAGGAUCACCCAUGUGCUUCAGCAUUUAAUAAUGCAUGGGUAGAAGGCGGUAGUC
- apparent Kd [1]: 42.8 nM
- apparent Kd [2]: 74.6 nM

Sequence: AAAAGGUUAGGAUAUGCGUGGAAAAAGUGUAUCUAAAAAAAACAUGAGGAUCACCCAUGUAGAAGGGACUUAAA
- apparent Kd [1]: 45.3 nM
- apparent Kd [2]: 44 nM

Sequence: ACUUUACGAGGAUAUACUGUCGGGCCUCGGGCGUCCCUGCGACAUGAGGAUCACCCAUGUAGAAGGCGUUUACU
- apparent Kd [1]: 20.6 nM
- apparent Kd [2]: 35.2 nM

Sequence: GGUAUACAUGAGGAUCACCCAUGUCGUAUGACAUGAGGAUAUGUACAGACUUCGGUCUGUACAGAAGGCGUGUGUC
- apparent Kd [3]: 362 nM
- apparent Kd [4]: 158 nM

Sequence: GAAGGAUGAGCGUAGGAUAUAGGAGGAGUGACAUGAGGAUCACCCAUGUGGUAGGAGGGAGGGUACUAGAAGGACGAGGAAGAGG
- apparent Kd [3]: 63.5 nM
- apparent Kd [4]: 52.2 nM

Sequence: GUUAUUUAUGUAGGAUAUGCGAGGCGAGCCUGAGCAGAAGGACAUGAGGAUCACCCAUGUAUUGCGGUUUGUGUUCAGAUCGCU
- apparent Kd [1]: 17.9 nM
- apparent Kd [2]: 25.6 nM

Sequence: UAUGCACAUGAGGAUCACCCAUGUGAGGAUAUAGGUCGUGUGCGUUCACGCAUCGUACUUAGAAGGCACUGCGG
- apparent Kd [1]: 46.9 nM
- apparent Kd [2]: 92.5 nM

Sequence: UACAGACAUGAGGAUCACCCAUGUGAGGAUAUUUCUGCUGGGAUCAGCCCAAUAUGCGAGAGAAGGCACUAGGG
- apparent Kd [1]: 133 nM
- apparent Kd [2]: 184 nM

Sequence: GCCAUCGUACGAGGAUAUGGCACCGAAACGGUGCCAGAAGGCGUGUCAAUAGACAUGAGGAUCACCCAUGUAUUAUCGAUGGCA
- apparent Kd [3]: 23.2 nM
- apparent Kd [4]: 17.6 nM

Sequence: ACAUGAGGAUCACCCAUGUUUAUUGGGUACUAUACUAUCAGCAAGGAUAUGCAAAUUUUUUUUACGCAGAAGGUGCAGGAACCU
- apparent Kd [1]: 523 nM
- apparent Kd [2]: 334 nM

Reference: the EternaBench riboswitch data
